H9c2 TAG inh – reduces triacylglycerol accumulation in H9c2 cells; Nile Red lipid (TAG) fluorescence; cells loaded with 200 µM oleic acid; inhibition, % at 12.5 µM; actives 0.66% (n = 230,000);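 active = pattern-corrected inhibition of lipid staining of at least 50% with the nuclear-stain viability signal not falling by more than 50%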
T cruzi repl – T. cruzi replication inhibition | actives 1.4% (n = 300,000) | inhibition, % (test concentration not listed) | AID 1885 | T. cruzi beta-gal in NIH3T3, luminescence, 90 h;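 active = mean inhibition across valid replicates above about 55%, limit read from the data; inconclusive = mean below that limit but half or more replicates reach it; inactive = mean below it, under half of replicates reach it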;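 also: signal also drops with host cell toxicity which is not excluded here; higher percent means less beta-gal luminescence so fewer parasites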
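System – NIH/3T3 host cells with β-galactosidase reporter T. cruzi · Doses – single 50 nL compound addition per well in DMSO · Reagent – 5000 T. cruzi trypomastigotes/well · Medium – Low-serum DMEM with 2% FBS · Timing – ≥90 h infection period, 3 h prior cell attachment · Evaluation – parasite load inhibition, % · Technique – GalScreen luminescence, 60 min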
hiPSC survival – increases survival of single human iPS cells; hiPSC single-cell survival, ATPlite luminescence; 100% = ROCK inhibitor wells, 0% = DMSO; survival enhancement, % at 20 µM; actives 0.044% (n = 360,000); AID 602274; in the data active = survival enhancement above about 18%;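 also: cells exposed to compounds for 16 hours before the ATP read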
Rev-erbA mod – Rev-erb alpha (human) modulation | P20393 | Rev-erbα–FITC-DNA binding, fluorescence polarization, 90 min | activity, % at 10 µM | actives 0.79% (n = 370,000) | AID 1259318;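 active = activity above about 14%, limit read from the data; passing the limit was not always enough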
Target sequence (P20393 whole entry, looked up): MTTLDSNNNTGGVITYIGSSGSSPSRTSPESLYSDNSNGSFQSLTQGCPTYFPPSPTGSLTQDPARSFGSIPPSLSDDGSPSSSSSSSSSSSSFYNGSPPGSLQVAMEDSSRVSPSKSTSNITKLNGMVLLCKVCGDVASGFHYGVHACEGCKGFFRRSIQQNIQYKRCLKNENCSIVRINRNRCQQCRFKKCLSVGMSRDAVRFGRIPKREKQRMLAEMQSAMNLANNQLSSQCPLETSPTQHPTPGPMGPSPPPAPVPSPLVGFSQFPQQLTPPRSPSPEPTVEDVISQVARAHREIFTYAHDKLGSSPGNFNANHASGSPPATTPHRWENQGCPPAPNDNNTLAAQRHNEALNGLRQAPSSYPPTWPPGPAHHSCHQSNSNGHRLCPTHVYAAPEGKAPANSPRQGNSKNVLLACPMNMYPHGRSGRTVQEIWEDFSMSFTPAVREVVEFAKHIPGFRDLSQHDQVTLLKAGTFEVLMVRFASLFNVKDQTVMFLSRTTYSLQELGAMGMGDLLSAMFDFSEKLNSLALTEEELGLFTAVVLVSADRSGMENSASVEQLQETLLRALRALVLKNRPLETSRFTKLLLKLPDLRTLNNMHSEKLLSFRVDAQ
beta cell repl – MIN6 beta-cell proliferation induction; AID 2380; actives 0.29% (n = 330,000); proliferation, % at 10 µM; MIN6 cells proliferation, ATPlite luminescence, 48 h; cells starved in 0.2% serum; 100% = growth in 10% serum;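 active = compounds whose signal lies at least 3.5 SD above the mean of all wells on their plate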
PG9 Ab binder – PG9 antibody binding by small molecule. TR-FRET gp120-PG9 antibody binding. inhibition, % at 6.7 µM. actives 0.43% (n = 360,000). AID 624416; in the data active = inhibition above about 8.5%
Numbers stand for hits; – = inactive; ? = inconclusive; · = no result given. Rows were chosen to be rich in hits. Some 2.9% of all compounds tested hit in one or more screens of this group.

SMILES | H9c2 TAG inh | T cruzi repl | hiPSC survival | Rev-erbA mod | beta cell repl | PG9 Ab binder
COC1CCC(OC2CC(C3(C)CCC4(CC(O)C(C)C(C(C)/C=C(\C)C(=O)C(C)CC(C)C(=O)O)O4)O3)OC3(OC(C4OC(O)(CO)C(C)CC4C)CC3C)C2C)OC1C (stereo not drawn) | 97.4 | · | – | – | · | –
COC(=O)[C@]12OC[C@]34C([C@@H](O)[C@@H]1O)[C@]1(C)CC(=O)C(O)=C(C)[C@@H]1C[C@H]3OC(=O)[C@H](O)[C@@H]24 (stereo partly drawn) | 65.2 | – | – | – | – | –
CCC1(CC)C(=O)N(Cc2ccccc2)C(=O)N(Cc2ccccc2)C1=O | · | 61.4 | – | · | – | ·
COc1ccccc1CN1CCN(Cc2ccc(Cl)cc2)CC1 | – | 58.1 | – | – | – | –
CN1CCC(N(C)c2nc(-c3ccc([N+](=O)[O-])cc3)nc3ccccc23)CC1 | 58.7 | – | – | – | · | –
O=C(COc1ccc2ccc(=O)oc2c1)N1CCC(C(=O)O)(c2ccccc2)CC1 | · | – | – | – | – | –
CC1=C(C(=O)OC(C)C)[C@]2(C(=O)N(CC(N)=O)c3ccccc32)C(C#N)=C(N)O1 | – | – | – | – | – | –
COc1cc(OC)c(OC)cc1CNCCc1ccc(OC)c(OC)c1 | · | – | – | – | – | –
CN(C)c1ccc(-[n+]2c(-c3ccccc3)cc(-c3ccccc3)cc2-c2ccccc2)cc1 | · | 60.7 | – | – | – | –
CCN(CC)P(=O)(c1n(CC)cc[n+]1CC)N(CC)CC | – | – | – | – | – | –
COc1cc(OC)c2c(c1)OCC1CON(C)C21 (stereo not drawn) | – | – | – | – | – | –
O=C(CCCN1CCC(n2c(=O)[nH]c3ccccc32)CC1)c1ccc(F)cc1 | – | · | – | – | – | –
CCN(CC)c1ccc(CNCCc2ccc(F)cc2)cc1 | – | – | – | – | – | –
C=C[C@H]1CN2CC[C@H]1C[C@@H]2[C@H](O)c1ccnc2ccccc12 | · | · | · | – | · | ·
COc1cc(OC)c(OC)cc1CNCCc1ccc(F)cc1 | · | 62.5 | – | – | – | –
COC(=O)C1=C(c2cc3ccccc3s2)C[C@@H]2CC[C@H]1N2C(=O)NCc1ccc(C(F)(F)F)cc1 | – | 57.4 | – | – | – | –
COC(=O)[C@@H]1[C@@H](C(=O)OC)C2(c3ccccc3-c3ccccc32)N(c2ccc(Cl)cc2)N1C#N | – | 55.8 | – | – | – | –
Cc1nc2ccccc2c(=O)n1-c1ccncc1 | – | – | – | – | – | –
Fc1ccc(CCNCc2ccc(Cl)c(Cl)c2)cc1 | · | 67.2 | – | – | – | –
COc1cccc(CN2CCNCC2)c1OC | – | ? | – | – | – | –
CC1([N+](=O)[O-])COP(=O)(NCc2cccnc2)OC1 (stereo not drawn) | – | · | – | – | · | –
Cc1ccsc1CNCCc1ccc(F)cc1 | · | – | – | – | – | –
Cc1nc2ccccc2c(=O)n1-c1cc([N+](=O)[O-])cc([N+](=O)[O-])c1 | · | 55.3 | – | – | – | –
CCc1ccc(CNCCc2ccc(F)cc2)cc1 | · | 58.8 | – | – | – | –
COc1ccc(CNCCc2ccc(Cl)cc2)c(OC)c1OC | · | 64.1 | – | – | – | –
SMILES | H9c2 TAG inh | T cruzi repl | hiPSC survival | Rev-erbA mod | beta cell repl | PG9 Ab binder
CC(C)C[C@@H]1COc2cccc(N3CCN(C)CC3)c2S(=O)(=O)N1 | · | · | – | – | · | –
Cc1ccccc1-n1c(O)c(C=NCCN2CCOCC2)c(=O)[nH]c1=O | – | – | – | – | – | –
Fc1ccc(CNCCc2ccc3c(c2)OCO3)cc1 | – | – | – | – | – | –
CCOC(=O)c1cccc(-[n+]2c(-c3ccccc3)cc(-c3ccccc3)cc2-c2ccccc2)c1 | – | – | – | – | – | –
COC(=O)C1=C(c2cc3ccccc3s2)C[C@@H]2CC[C@H]1N2C(=O)NCC1CC1 | – | – | – | – | – | –
Cn1c(NN=O)nc2ccccc21 | – | 55.2 | – | – | – | –
CCOC(=O)c1ccc(-[n+]2c(-c3ccccc3)cc(-c3ccccc3)cc2-c2ccccc2)cc1 | · | 65.3 | · | · | – | ·
CCCCC1(CCC)C(=O)NC(=S)NC1=O | – | · | – | – | · | –
COc1ccc(CN2CCN(Cc3ccccc3OC)CC2)cc1 | · | – | – | – | – | –

From PubChem
